≈ marks a conversion by molar mass, not a printed value.
Legend:
HCT-116 [1] = experiment: Antiproliferative activity against human HCT116 cells after 72 hrs by WST-1 assay; format: functional
Method in brief: (§1)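 Cells seeded at (1-5) × 10³/well in serum-containing medium for 24 h at 37 °C, 5% CO₂. Inhibitor added at 0.6-10000 nM for 72 h, with WST-1 pulse over the final 4 h. Formazan read at 450 nm (reference 650 nm). Expressed as % inhibition of vehicle response; GI50 is the concentration inhibiting 50% of vehicle response; n = 6 replicates.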

[2] = Ratio of GI50 for human HCT116 cells to IC50 for HDAC in human HeLa cell nuclear extracts
Method in brief: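 Cell/enzyme ratio = HCT116 GI50 divided by HDAC IC50. Enzyme: HeLa nuclear extract (10 μg protein), 5 min preincubation, then Fluor de Lys substrate 62.5 μM, 15 min at room temperature. Stopped with developer containing trichostatin A; fluorescence ex 355/em 455 nm; eight concentrations in duplicate. Cells: HCT116, 72 h exposure (0.6-10000 nM), WST-1 read at 450 nm, n = 6.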

Histone deacetylase = experiment: Inhibition of HDAC in human HeLa cells nuclear extract using fluor de Lys as substrate preincubated for 5 mins by fluorometric analysis; format: cell-based
[3] = AUC (0 to t) in plasma of CD1 mouse at 3 mg/kg, po; format: ADME, organism-based; set-up: dose 3 mg/kg, route oral
Method in brief: (§2)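 Oral cassette PK in CD1 mice: four compounds per cassette, each at 3 mg/kg po. AUC0-t (ng h/mL) measured in plasma and spleen; spleen/plasma AUC ratio reported.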

[4] = AUC (0 to t) in spleen of CD1 mouse at 3 mg/kg, po; format: ADME, organism-based; set-up: dose 3 mg/kg, route oral; method in brief: as §2
Spleen = experiment: Ratio of AUC (0 to t) in spleen to plasma of CD1 mouse at 3 mg/kg, po; conditions: in vivo
[5] = Clearance in mouse liver microsomes assessed as compound remaining after 30 mins; format: ADME, Microsome; conditions: read-out: Activity
[6] = Clearance in human liver microsomes assessed as compound remaining after 30 mins; format: ADME, Microsome; conditions: read-out: Activity
Cytochrome P450 2C19 = Cytochrome P450 2C19 (Homo sapiens, UniProt P33261); experiment: Inhibition of CYP2C19; format: ADME
[7] = Aqueous solubility of the compound in PBS at pH 5.5; format: physicochemical
Cytochrome P450 2D6 = Cytochrome P450 2D6 (Homo sapiens, UniProt P10635); experiment: Inhibition of CYP2D6; format: ADME
Cytochrome P450 3A4 = Cytochrome P450 3A4 (Homo sapiens, UniProt P08684); experiment: Inhibition of CYP3A4; format: ADME
[8] = Aqueous solubility of the compound in PBS at pH 7.4; format: physicochemical
COR-L23 [9] = experiment: Antiproliferative activity against doxorubicin-resistant human COR-L23 cells after 72 hrs by WST-1 assay; format: functional; method in brief: as §1
HCT-116 [10] = experiment: Cell cycle arrest in human HCT116 cells assessed as accumulation at G2/M phase at 300 nM after 15 hrs by propidium iodide staining based flow cytometric analysis; format: functional
A549 = experiment: Antiproliferative activity against human A549 cells after 72 hrs by WST-1 assay; format: functional; method in brief: as §1
COR-L23 [11] = experiment: Antiproliferative activity against human COR-L23 cells after 72 hrs by WST-1 assay; format: functional; method in brief: as §1
[12] = Antiproliferative activity against human […] cells after 72 hrs by WST-1 assay; format: functional; method in brief: as §1
MIA PaCa-2 = experiment: Antiproliferative activity against human MIAPaCa2 cells after 72 hrs by WST-1 assay; format: functional; method in brief: as §1
LoVo = experiment: Antiproliferative activity against human LoVo cells after 72 hrs by WST-1 assay; format: functional; method in brief: as §1
HCT-116 [13] = experiment: Cell cycle arrest in human HCT116 cells assessed as accumulation at sub-G1 phase at 300 nM after 15 hrs by propidium iodide staining based flow cytometric analysis; format: functional
U-937 = experiment: Antiproliferative activity against human U937 cells after 72 hrs by WST-1 assay; format: functional; method in brief: as §1
HCT-116 [14] = experiment: Cell cycle arrest in human HCT116 cells assessed as accumulation at S phase at 300 nM after 15 hrs by propidium iodide staining based flow cytometric analysis; format: functional
HepG2 = experiment: Antiproliferative activity against human HepG2 cells after 72 hrs by WST-1 assay; format: functional; method in brief: as §1
MG-63 = experiment: Antiproliferative activity against human MG63 cells after 72 hrs by WST-1 assay; format: functional; method in brief: as §1
A2780 = experiment: Antiproliferative activity against human A2780 cells after 72 hrs by WST-1 assay; format: functional; method in brief: as §1
HCT-116 [15] = experiment: Cell cycle arrest in human HCT116 cells assessed as accumulation at G1 phase at 300 nM after 15 hrs by propidium iodide staining based flow cytometric analysis; format: functional
MOLT-4 = experiment: Antiproliferative activity against human MOLT4 cells after 72 hrs by WST-1 assay; format: functional; method in brief: as §1

Cytochrome P450 2D6, sequence (P10635 whole entry): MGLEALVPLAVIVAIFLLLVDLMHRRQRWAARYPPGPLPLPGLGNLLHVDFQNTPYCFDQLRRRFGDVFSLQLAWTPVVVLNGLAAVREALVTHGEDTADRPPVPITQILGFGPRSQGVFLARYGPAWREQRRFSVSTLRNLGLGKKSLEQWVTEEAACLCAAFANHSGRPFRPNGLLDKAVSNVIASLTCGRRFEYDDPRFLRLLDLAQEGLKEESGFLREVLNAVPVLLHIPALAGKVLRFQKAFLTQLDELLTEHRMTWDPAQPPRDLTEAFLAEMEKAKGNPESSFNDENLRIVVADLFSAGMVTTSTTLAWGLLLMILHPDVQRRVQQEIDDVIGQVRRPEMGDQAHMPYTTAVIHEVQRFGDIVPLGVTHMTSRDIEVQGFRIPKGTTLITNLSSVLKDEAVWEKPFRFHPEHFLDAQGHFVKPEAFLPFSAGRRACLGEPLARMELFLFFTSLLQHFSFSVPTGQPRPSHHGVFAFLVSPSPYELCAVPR
Cytochrome P450 2C19, sequence (P33261 whole entry): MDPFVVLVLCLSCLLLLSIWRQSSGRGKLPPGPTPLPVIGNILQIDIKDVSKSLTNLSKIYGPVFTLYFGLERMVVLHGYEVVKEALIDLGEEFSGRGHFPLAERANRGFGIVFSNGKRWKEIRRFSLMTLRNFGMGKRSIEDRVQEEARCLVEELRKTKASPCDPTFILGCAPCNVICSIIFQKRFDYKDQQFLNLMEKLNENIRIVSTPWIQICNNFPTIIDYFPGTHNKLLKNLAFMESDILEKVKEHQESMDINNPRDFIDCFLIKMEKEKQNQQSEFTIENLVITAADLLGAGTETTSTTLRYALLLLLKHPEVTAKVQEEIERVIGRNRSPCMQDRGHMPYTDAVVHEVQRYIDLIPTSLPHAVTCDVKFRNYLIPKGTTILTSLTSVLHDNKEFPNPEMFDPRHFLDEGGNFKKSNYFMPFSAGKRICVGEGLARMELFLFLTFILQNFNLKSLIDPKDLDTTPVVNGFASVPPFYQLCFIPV
Cytochrome P450 3A4, sequence (P08684 whole entry): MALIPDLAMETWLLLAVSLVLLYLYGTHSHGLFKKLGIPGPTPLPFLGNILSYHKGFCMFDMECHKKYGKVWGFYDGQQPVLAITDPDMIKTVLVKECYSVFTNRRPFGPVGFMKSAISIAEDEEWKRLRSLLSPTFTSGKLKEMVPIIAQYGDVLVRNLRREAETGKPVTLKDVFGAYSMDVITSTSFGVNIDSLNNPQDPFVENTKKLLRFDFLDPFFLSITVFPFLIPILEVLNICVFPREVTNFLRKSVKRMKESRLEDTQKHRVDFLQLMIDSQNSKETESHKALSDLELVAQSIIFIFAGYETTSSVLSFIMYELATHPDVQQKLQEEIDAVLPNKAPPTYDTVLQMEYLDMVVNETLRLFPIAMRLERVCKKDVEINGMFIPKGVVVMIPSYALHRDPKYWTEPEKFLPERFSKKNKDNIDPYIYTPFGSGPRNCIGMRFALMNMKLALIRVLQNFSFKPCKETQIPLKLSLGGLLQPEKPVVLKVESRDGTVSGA

Structure (SMILES)	GI50 (HCT-116 [1]; Homo sapiens, HCT-116, 72 h) [nM]	Ratio [2]	IC50 (Histone deacetylase) [nM]	other results
CN([C@H]1[C@@H]2CN(c3ncc(C(=O)NO)cn3)C[C@@H]21)S(=O)(=O)c1ccc2ccccc2c1	1000	44	23	–
O=C(NO)c1cnc(N2C[C@@H]3[C@H](C2)[C@H]3NCc2ccc(Br)cc2)nc1	250	18	14	–
O=C(NO)c1cnc(N2C[C@@H]3[C@H](C2)[C@H]3NCc2ccc(C(F)(F)F)cc2)nc1	700	21	34	–
O=C(NO)c1cnc(N2C[C@@H]3[C@H](C2)[C@H]3NCc2ccc(-c3ccccc3)cc2)nc1	56	4	14	–
O=C(NO)c1cnc(N2C[C@@H]3[C@H](C2)[C@H]3NC(=O)c2ccccc2)nc1	5100	89	57	–
CCCCc1ccc(CN[C@H]2[C@@H]3CN(c4ncc(C(=O)NO)cn4)C[C@@H]32)cc1	410	18	22	–
O=C(NO)c1cnc(N2C[C@@H]3[C@H](C2)[C@H]3NC(=O)c2cccs2)nc1	3600	90	40	–
O=C(NO)c1cnc(N2C[C@@H]3[C@H](C2)[C@H]3NCc2ccc(OC(F)(F)F)cc2)nc1	120	8	15	AUC(0-t) [3]: 83 ng·h/mL; AUC(0-t) [4]: 251 ng·h/mL; Ratio (Spleen): 3
O=C(NO)c1cnc(N2C[C@@H]3[C@H](C2)[C@H]3NS(=O)(=O)c2ccc3ccccc3c2)nc1	440	73	6.5	remaining at 0.5 h [5]: 66%; remaining at 0.5 h [6]: 43%; IC50 (Cytochrome P450 2C19): 10000 nM; solubility [7]: 74 µg/mL (≈ 174 µM); IC50 (Cytochrome P450 2D6): 10000 nM; IC50 (Cytochrome P450 3A4): 10000 nM; solubility [8]: 34 µg/mL (≈ 79.9 µM)
O=C(NO)c1cnc(N2C[C@@H]3[C@H](C2)[C@H]3NCc2ccccc2)nc1	120	12	10	–
O=C(NO)c1cnc(N2C[C@@H]3[C@H](C2)[C@H]3NCc2ccc(Oc3ccccc3)cc2)nc1	120	7.5	16	AUC(0-t) [3]: 52 ng·h/mL; AUC(0-t) [4]: 219 ng·h/mL; Ratio (Spleen): 4.2
N#Cc1ccc(CN[C@H]2[C@@H]3CN(c4ncc(C(=O)NO)cn4)C[C@@H]32)cc1	270	9	30	–
O=C(NO)c1cnc(N2C[C@@H]3[C@H](C2)[C@H]3NC(=O)c2ccc3ccccc3c2)nc1	410	32	13	–
O=C(NO)c1cnc(N2C[C@@H]3[C@H](C2)[C@H]3NCc2ccc(F)cc2)nc1	380	14	27	–
O=C(NO)c1cnc(N2C[C@@H]3[C@H](C2)[C@H]3NCC2CCCCC2)nc1	160	4	44	–
O=C(NO)c1cnc(N2C[C@@H]3[C@H](C2)[C@H]3NCc2ccc3ccccc3c2)nc1	160	13	12.4	remaining at 0.5 h [5]: 100%; remaining at 0.5 h [6]: 40%; AUC(0-t) [3]: 50 ng·h/mL; IC50 (Cytochrome P450 2C19): > 50000 nM; solubility [7]: 208 µg/mL (≈ 554 µM); IC50 (Cytochrome P450 2D6): > 50000 nM; IC50 (Cytochrome P450 3A4): > 50000 nM; AUC(0-t) [4]: 145 ng·h/mL; Ratio (Spleen): 2.9; solubility [8]: 12 µg/mL (≈ 32 µM)
O=C(NO)c1cnc(N2C[C@@H]3[C@H](C2)[C@H]3NS(=O)(=O)c2cccs2)nc1	> 10000	>370	27	–
O=C(CCCCCCC(=O)Nc1ccccc1)NO [VORINOSTAT]	–	–	–	GI50 (COR-L23 [9]): 3300 nM; GI50 (HCT-116 [1]): 740 nM; Activity (HCT-116 [10]): 32%; GI50 (A549): 5700 nM; GI50 (COR-L23 [11]): 1100 nM; GI50 [12]: 2100 nM; GI50 (MIA PaCa-2): 3500 nM; GI50 (LoVo): 1700 nM; Activity (HCT-116 [13]): 19%; GI50 (U-937): 450 nM; Activity (HCT-116 [14]): 14%; GI50 (HepG2): 4600 nM; GI50 (MG-63): > 10000 nM; GI50 (A2780): 3150 nM; Activity (HCT-116 [15]): 35%; GI50 (MOLT-4): 670 nM
O=C(NO)c1cnc(N2C[C@@H]3[C@H](C2)[C@H]3NCc2ccc3ccccc3n2)nc1	–	–	9	AUC(0-t) [3]: 42 ng·h/mL; AUC(0-t) [4]: 294 ng·h/mL; Ratio (Spleen): 7
O=C(NO)c1cnc(N2C[C@@H]3[C@H](C2)[C@H]3NCc2cc(C(F)(F)F)cc(C(F)(F)F)c2)nc1	200	12.5	16	–
O=C(NO)c1cnc(N2C[C@@H]3[C@H](C2)[C@H]3NCCc2ccccc2)nc1	280	8	34	–
O=C(NO)c1cnc(N2CC3C(CNCc4ccc5ccccc5c4)C3C2)nc1 (centres undefined)	370	12	32	–
COc1ccc(CN[C@H]2[C@@H]3CN(c4ncc(C(=O)NO)cn4)C[C@@H]32)cc1	190	9.5	20	–
O=C(NO)c1cnc(N2C[C@@H]3[C@H](C2)[C@H]3NCc2cc(F)cc(F)c2)nc1	200	13	16	–
